Screens deposited in PubChem by several laboratories.
Compounds with a hit are over-represented: about 1.4% of the library has one in this group of screens.
STAT3 activator: increases IL-6 driven STAT3 reporter signal. U3A cells, IL-6 STAT3-luciferase reporter, luminescence; 100% = signal with IL-6 EC80 alone. activation (% of control), % at 5.6 µM. 0.91% of 190,000 active. AID 871;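 active means activation above the screen-wide mean of compound activation plus 3 SD, cut at about 130% in these data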
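Material: STAT3-luciferase reporter U3A cells; Probe or stimulus: IL-6 (33 ng/mL); Incubation: compound pre-incubation 1 h before IL-6, then 6 h stimulation at 37 °C; Technique: luminescence from STAT3-driven luciferase reporter; Evaluation: % activation versus median of IL-6-stimulated wells; Controls: IL-6-only high control.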
Platelet DG rel: modulates dense granule release in human platelets | human platelet-rich plasma, SFLLRN dense granule ATP release, luminescence | inhibition, %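 (compounds screened at 7.5 µM in platelet-rich plasma)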 | 0.22% of 300,000 active;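 active means mean replicate score, as percent of positive control, at or above 50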
PERK inhibitor: inhibitors of human PERK kinase | Q9NZJ5 | inhibition, % at 5.6 µM | AID 1416 | CHO PERK-DD fusion, SEAP luminescence translation reporter | 0.17% of 220,000 active;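 active means inhibition above the mean inhibition of all tested compounds plus 3 SD, set separately per screening campaign, cut at about 2.9% in these data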;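 further: PERK kinase domain activated by AP20187 dimerizer at 100 nM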
Target sequence (Q9NZJ5 whole entry, looked up, the tested form may be a part): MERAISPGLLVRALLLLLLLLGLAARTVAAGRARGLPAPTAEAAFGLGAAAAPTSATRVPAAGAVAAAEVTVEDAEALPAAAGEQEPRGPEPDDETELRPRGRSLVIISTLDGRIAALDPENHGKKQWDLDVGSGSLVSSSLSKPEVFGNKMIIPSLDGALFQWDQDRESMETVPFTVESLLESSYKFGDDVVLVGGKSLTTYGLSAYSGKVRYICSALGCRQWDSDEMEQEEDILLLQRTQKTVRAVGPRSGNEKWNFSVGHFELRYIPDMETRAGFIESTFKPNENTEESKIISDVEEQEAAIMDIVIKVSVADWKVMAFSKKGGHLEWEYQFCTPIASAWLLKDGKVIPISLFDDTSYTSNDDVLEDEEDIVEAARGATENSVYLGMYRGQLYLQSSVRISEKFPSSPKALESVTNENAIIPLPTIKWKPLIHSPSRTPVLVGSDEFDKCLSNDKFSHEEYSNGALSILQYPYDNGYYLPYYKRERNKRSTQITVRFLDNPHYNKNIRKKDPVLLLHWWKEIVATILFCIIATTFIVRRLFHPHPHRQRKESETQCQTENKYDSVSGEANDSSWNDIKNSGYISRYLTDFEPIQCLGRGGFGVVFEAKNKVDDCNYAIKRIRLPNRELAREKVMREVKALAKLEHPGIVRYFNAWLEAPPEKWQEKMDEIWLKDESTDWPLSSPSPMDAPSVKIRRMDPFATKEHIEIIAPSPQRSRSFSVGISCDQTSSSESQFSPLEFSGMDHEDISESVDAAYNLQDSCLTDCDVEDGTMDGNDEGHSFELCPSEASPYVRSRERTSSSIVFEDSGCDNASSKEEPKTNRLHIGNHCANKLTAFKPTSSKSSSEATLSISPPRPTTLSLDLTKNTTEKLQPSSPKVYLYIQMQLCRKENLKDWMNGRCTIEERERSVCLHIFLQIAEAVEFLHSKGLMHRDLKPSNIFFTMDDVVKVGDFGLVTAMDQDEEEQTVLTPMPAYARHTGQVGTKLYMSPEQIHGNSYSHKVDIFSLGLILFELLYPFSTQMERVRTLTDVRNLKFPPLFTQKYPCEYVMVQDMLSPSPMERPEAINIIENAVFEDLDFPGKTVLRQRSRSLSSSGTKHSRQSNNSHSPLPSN
STAT3 inh-1: reduces IL-6 driven STAT3 reporter signal; inhibition, % at 5.5 µM; 0.89% of 190,000 active; AID 862; U3A cells, IL-6 STAT3-luciferase reporter, luminescence; host cell line lacks STAT1;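 active means inhibition above the mean inhibition across all screened compounds plus 3 SD, cut at about 44% in these data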
STAT1 blocker: inhibitors of IFN-gamma induced STAT1 signaling. NIH 3T3 STAT1-luciferase reporter, luminescence. inhibition, % at 5.5 µM. 0.35% of 200,000 active;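 active means inhibition above a set limit, the mean inhibition across all tested compounds plus 3 SD, cut at about 34% in these data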
STAT3 inh-2: confirmation of STAT3 signaling inhibitors. shares compounds with STAT3 inh-1. U3A cells, IL-6 STAT3 luciferase reporter, luminescence; cell line lacks STAT1. inhibition, % at 5.7 µM. 45% of 1,200 active;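 active means inhibition above the hit cutoff computed for the primary STAT3 screen, cut at about 44% in these data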
NFkB inh 2: inhibits NF-kappaB, counter-screen to STAT3 inhibitors; shares compounds with STAT3 inh-1; AID 1308; HEK293T NF-kB luciferase reporter, TNF-alpha induced; 36% of 1,200 active; inhibition, % at 5.7 µM;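 active means inhibition above the mean of solvent-only control wells plus 3 SD, cutoff set per campaign, cut at about 13% in these data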
STAT1 inh 2: inhibits STAT1, counter-screen to STAT3 inhibitors; NIH 3T3 STAT1-luciferase reporter, IFN-gamma induced, luminescence; AID 1317; shares compounds with STAT3 inh-1; inhibition, % at 5.7 µM; 27% of 1,200 active;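 active means inhibition above the mean plus 3 SD of solvent-only control wells, limit set per screening run, cut at about 16% in these data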
Each line names hits and unclear results; the compound was inactive in the other large screens (follow-up assays come after a bar, where shown).

CCCCCCCCn1c2c(c(=N)c3ccccc31)CCC2	STAT3 inh-1 85 | STAT3 inh-2 88 | NFkB inh 2 30 | STAT1 inh 2 31
CCOC(=O)c1oc2ccc(S(=O)(=O)n3nc(-c4ccccc4)cc3N)cc2c1C	STAT3 inh-1 54 | STAT3 inh-2 inactive | NFkB inh 2 13 | STAT1 inh 2 inactive
O=C(NC1CCCCC1)C(c1ccc(Cl)cc1)N(C(=O)c1ccccn1)c1cccnc1 (stereo not drawn)	none
CCN1CCN(/C=N/c2nc3c(s2)CCCC3)CC1	STAT3 inh-1 52 | STAT3 inh-2 inactive | NFkB inh 2 inactive | STAT1 inh 2 inactive
COc1ccc(S(=O)(=O)Nc2ccccc2C(=O)N2CCOCC2)cc1C	none (no result: STAT3 activator, PERK inhibitor, STAT3 inh-1, STAT1 blocker)
O=C(Nc1ccc(Cl)cc1)Nn1cnnc1	none (no result: STAT3 activator, PERK inhibitor, STAT3 inh-1, STAT1 blocker)
O=C(Nc1ccccc1)C(=O)Nc1ccccn1	STAT3 inh-1 70 | STAT3 inh-2 inactive | NFkB inh 2 inactive | STAT1 inh 2 inactive
O=C(NCc1ccccc1)c1cccc(COc2ccc3c(c2)CCC3)c1	STAT3 inh-1 56 | STAT3 inh-2 45 | NFkB inh 2 34 | STAT1 inh 2 27
O=C(Nc1cccc(O)c1)C(=O)Nc1ccccn1	Platelet DG rel 71, STAT3 inh-1 71 | STAT3 inh-2 51 | NFkB inh 2 inactive | STAT1 inh 2 inactive
Cc1ccnc(NC(=O)c2cc3ccccc3o2)c1	none (no result: STAT3 activator, PERK inhibitor, STAT3 inh-1, STAT1 blocker)
COc1ccc(N(CC(=O)NN=C2CCN(C)CC2)S(=O)(=O)c2ccccc2)c(OC)c1	none (no result: STAT3 activator, PERK inhibitor, STAT3 inh-1, STAT1 blocker)
CCOC(=O)c1sc(NC(=O)c2cc3c(s2)CCC(C)C3)nc1C (stereo not drawn)	STAT3 inh-1 56 | STAT3 inh-2 inactive | NFkB inh 2 inactive | STAT1 inh 2 inactive
NC(=S)NN=C1c2cc(OCCN3CCOCC3)ccc2-c2ccc(OCCN3CCOCC3)cc21	none (no result: STAT3 activator, PERK inhibitor, STAT3 inh-1, STAT1 blocker)
Cc1ccc(N/C=C(\C#N)S(=O)(=O)c2ccccc2)cc1	none
Cc1ccc(OC(=O)CCNC(=O)c2ccccc2Cl)c(Br)c1	none (no result: STAT3 activator, PERK inhibitor, STAT3 inh-1, STAT1 blocker)
O=C1NC(=O)/C(=C/c2ccccn2)S1	none (no result: STAT3 activator, STAT3 inh-1, STAT1 blocker)
Cc1cc(OCC(=O)N(Cc2ccccc2)C2CCS(=O)(=O)C2)ccc1Cl (stereo not drawn)	none (no result: STAT3 activator, PERK inhibitor, STAT3 inh-1, STAT1 blocker)
Cn1c(N=NC(=O)c2ccccc2)c(O)c2ccccc21	STAT3 inh-1 46 | STAT3 inh-2 inactive | NFkB inh 2 inactive | STAT1 inh 2 inactive
O=C(O)CSCC(=O)Nc1ccc(Cl)cc1C(F)(F)F	none
CCOC(=O)c1cn(C2CC2)c2c(F)c(F)c(F)cc2c1=O	none
CCC(=O)N1CCCc2cc(S(=O)(=O)N3CCN(c4ccccc4F)CC3)ccc21	STAT3 inh-1 53 | STAT3 inh-2 inactive | NFkB inh 2 inactive | STAT1 inh 2 inactive
O=C1c2cccnc2C(=O)N1C1CCCCC1	none
CCCCCCn1ccc(=N)cc1	STAT3 inh-1 70 | STAT3 inh-2 56 | NFkB inh 2 18 | STAT1 inh 2 inactive
COc1cccc(OC)c1C(=O)NNC(=O)c1cccc(COc2ccc3c(c2)CCC3)c1	STAT3 inh-1 53 | STAT3 inh-2 inactive | NFkB inh 2 23 | STAT1 inh 2 21
CN1CC(c2ccc(C#N)cc2)C2(COc3ccccc3C2=O)C12C(=O)Nc1ccccc12 (stereo not drawn)	none
Cc1nc(-c2ccc(C(=O)Nc3cccc(Br)c3)cc2)cs1	STAT3 inh-1 88 | STAT3 inh-2 81 | NFkB inh 2 inactive | STAT1 inh 2 inactive
CCCCOc1ccc(C(=O)Nc2cccc(C)n2)cc1	STAT3 inh-1 48 | STAT3 inh-2 inactive | NFkB inh 2 inactive | STAT1 inh 2 inactive
COc1cc(C=O)ccc1Oc1nc(Nc2ccc(F)cc2F)nc(N2CCOCC2)n1	none
CCN(CC)S(=O)(=O)c1ccc(Oc2ccc(S(=O)(=O)N(CC)CC)cc2)cc1	STAT3 inh-1 78 | STAT3 inh-2 68 | NFkB inh 2 27 | STAT1 inh 2 26
Cc1ccc2nc(-c3ccc(NC(=O)CCS(=O)(=O)c4ccccc4)cc3)sc2c1	STAT3 inh-1 72 | STAT3 inh-2 48 | NFkB inh 2 22 | STAT1 inh 2 inactive
Fc1ccccc1/C=C/c1ccc2ccccc2n1	STAT3 inh-1 72 | STAT3 inh-2 inactive | NFkB inh 2 30 | STAT1 inh 2 inactive
COc1cccc(N/C=C/C(=O)c2ccc(Br)cc2)c1	none (no result: Platelet DG rel)
CS(=O)(=O)N1CCc2cc(S(=O)(=O)Nc3ccc4c(c3)OCCO4)ccc21	STAT3 inh-1 46 | STAT3 inh-2 inactive | NFkB inh 2 inactive | STAT1 inh 2 21
c1ccc2c(-c3c[nH]c4ccccc34)c3ccccc3nc2c1	none
Cc1cnc(=O)[nH]c1SCc1ccccc1F	none (no result: STAT3 activator, PERK inhibitor, STAT3 inh-1, STAT1 blocker)
CCCCCCCCC[n+]1cccc2c3ccccc3ccc21	Platelet DG rel 87, STAT3 inh-1 90 | STAT3 inh-2 89 | NFkB inh 2 57 | STAT1 inh 2 33
COc1ccc(C(=O)Nc2cccc(C)c2)cc1	Platelet DG rel 56, STAT3 inh-1 44 | STAT3 inh-2 inactive | NFkB inh 2 inactive | STAT1 inh 2 inactive
CC(C)(C)NC(=O)COC(=O)c1snc(C(=O)NC2CCCCC2)c1N	STAT3 inh-1 76 | STAT3 inh-2 72 | NFkB inh 2 22 | STAT1 inh 2 inactive
Cn1c(CN2CCCCC2)nc2cc(NC(=O)c3ccc(Cl)cc3)ccc21	STAT3 inh-1 70 | STAT3 inh-2 70 | NFkB inh 2 23 | STAT1 inh 2 inactive
N#Cc1c(NC(=O)CSc2ncn[nH]2)sc2c1CCCCC2	STAT3 inh-1 71 | STAT3 inh-2 68 | NFkB inh 2 30 | STAT1 inh 2 inactive
CCC(C)C(NS(=O)(=O)c1ccc(C)cc1)C(=O)O (stereo not drawn)	none
COc1ccc2[nH]c3c(N4CCc5ccccc5C4)ncnc3c2c1	none (no result: STAT3 activator, STAT3 inh-1, STAT1 blocker)
CCOc1ccc(C(=O)Nc2cccc(C)n2)cc1	STAT3 inh-1 57 | STAT3 inh-2 inactive | NFkB inh 2 inactive | STAT1 inh 2 inactive
O=C(C1CCC1)N1CCc2cc(S(=O)(=O)Nc3ccc4c(c3)OCCO4)ccc21	STAT3 inh-1 65 | STAT3 inh-2 50 | NFkB inh 2 inactive | STAT1 inh 2 21
COc1ccc(C)cc1N(C(=O)c1ccccc1)c1nc2ccccc2s1	none
COc1cccc(C2CC(c3cccs3)=NN2C(=O)CSC2=NN3CCCC(=O)N=C3S2)c1OC (stereo not drawn)	none
Cc1cc(C)c(S(=O)(=O)n2ccc(-c3ccc(OCCN(C)c4ccccn4)cc3)n2)c(C)c1	none
Clc1cccc(CN2CCN(Cc3nc(CCc4ccccc4)no3)CC2)c1	none
